Screening data: PubChem BioAssay, The Scripps Research Institute Molecular Screening Center
ABHD4 inh – inhibits mouse alpha/beta hydrolase domain 4; purified mABHD4, FP-Rh probe fluorescence polarization; inhibition, % at 8.92 µM; 0.54% of 370,000 active; AID 720543;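 active = inhibition exceeding the mean over every tested compound plus 3 SD, cut at about 30% in these data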
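Test system: mouse ABHD4 enzyme, wild type. Reagent: FP-Rh fluorescent activity-based probe, added after compound pre-incubation. Timing: pre-incubation 45 min, probe exposure 60 min, at 25 °C. Technique: FP readout, ex 525 nm / em 598 nm. Benchmarks: high control S159A mutant with DMSO, low control median of compound wells.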
PRMT1 FP inh – PRMT1 (human) inhibition, primary screen; Q99873; recombinant PRMT1, activity-based probe fluorescence polarization; inhibition, % at 2.79 µM; 1.3% of 370,000 active;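 active = inhibition above about 21% made by adding two undisclosed values, limit read from the data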
TCR CD3 inh – inhibitors of human TCR-CD3 interaction. TAMRA-labeled TCR probe fluorescence, biochemical. inhibition, % at 9.4 µM. 0.37% of 360,000 active. AID 651800; in the data active = inhibition above about 19%;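 also: recombinant mutant TCR 2C K166C tagged with TAMRA read by polarization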
SIAE inh – blocks human sialic acid acetylesterase; SIAE FP-Rh probe binding, fluorescence polarization; 0.69% of 370,000 active; Q9HAT2; inhibition, % at 9.66 µM;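 active = inhibition above a cutoff: mean of compounds within the control limits plus 3 SD of those, cut at about 17% in these data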
Target sequence (Q9HAT2 whole entry, looked up): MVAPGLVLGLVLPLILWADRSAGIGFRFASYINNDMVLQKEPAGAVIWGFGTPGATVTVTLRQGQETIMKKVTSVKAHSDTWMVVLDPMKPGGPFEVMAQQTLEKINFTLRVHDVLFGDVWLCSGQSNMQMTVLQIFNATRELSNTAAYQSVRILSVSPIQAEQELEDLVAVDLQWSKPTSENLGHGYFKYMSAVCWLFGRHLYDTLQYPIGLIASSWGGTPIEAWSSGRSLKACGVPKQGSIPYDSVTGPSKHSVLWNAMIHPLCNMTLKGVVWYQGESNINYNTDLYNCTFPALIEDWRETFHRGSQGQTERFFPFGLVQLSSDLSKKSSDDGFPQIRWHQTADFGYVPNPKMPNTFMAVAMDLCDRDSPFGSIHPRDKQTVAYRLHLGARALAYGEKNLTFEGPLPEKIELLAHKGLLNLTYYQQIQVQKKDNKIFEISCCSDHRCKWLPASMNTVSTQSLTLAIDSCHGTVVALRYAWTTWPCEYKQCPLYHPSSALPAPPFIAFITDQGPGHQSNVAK
HTRA1 inh – blocks human HTRA1 serine peptidase; Q92743; recombinant HTRA1, FP-rhodamine activity-based probe, fluorescence polarization; inhibition, % at 5.96 µM; 0.5% of 340,000 active; in the data active = inhibition above about 36%
PRMT1 confirm – confirmation of human PRMT1 inhibitors; inhibition, % at 2.79 µM; recombinant His-PRMT1, activity-based probe fluorescence polarization; 42% of 3,300 active; shares compounds with PRMT1 FP inh;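 active = mean inhibition across replicates above the hit cutoff derived for the earlier primary screen, cut at about 22% in these data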
A number is an active result; i = inactive; nt = no result shown. Sampled rows, rich in hits. Any-hit rate of the full collection: about 2.7%.

SMILES | ABHD4 inh | PRMT1 FP inh | TCR CD3 inh | SIAE inh | HTRA1 inh | PRMT1 confirm
Cc1cc2nc(-c3ccc(SCc4ccc(C(=O)O)cc4)nc3)[nH]c2cc1C | i | 26 | i | i | i | 22
O=C(CSc1nc2cc(S(=O)(=O)N3CCOCC3)ccc2o1)NC1CCCc2ccccc21 (stereo not given) | i | 30 | i | i | i | 25
CCOc1ccccc1NC(=O)CSc1c(C)n[nH]c1C | i | 25 | i | i | i | i
O=S(=O)(Nc1cc(Sc2ncn[nH]2)c(O)c2ccccc12)c1ccccc1 | i | 64.3 | i | i | nt | 110.6
O=C(CSc1nnc(-c2cccnc2)n1Cc1ccco1)Nc1ccc(Cl)cc1 | i | i | nt | i | nt | nt
Cc1cccc(OC[C@@H](O)CN2CCC(C(O)(c3ccccc3)c3ccccc3)CC2)c1 | i | i | nt | i | nt | nt
O=C(OCN1C(=O)c2ccccc2C1=O)C1CCCCC1 | i | i | i | i | i | nt
COC(=O)c1cc(NC(=O)c2ccccc2)c(=O)oc1C | i | i | i | i | i | nt
CC(C)(C)NC(=O)c1nn2c(C(F)(F)F)cc(-c3ccccc3)nc2c1Br | i | i | i | i | i | nt
CN1CCc2c(sc3c2C(=O)NC(c2ccco2)N3)C1 (stereo not given) | i | 26.8 | i | i | i | i
COc1ccccc1NS(=O)(=O)c1cccc(NC(=O)NCCCl)c1 | i | i | i | i | i | nt
CCc1nc2ccc(C(=O)NCCc3ccccn3)cn2c1N(CC)Cc1cccc(Br)c1 | i | i | i | i | nt | nt
C=CCc1cccc(C=Nc2ccc(Br)cc2)c1O | i | i | i | i | i | nt
COc1ccccc1NC(=O)CSc1nccc(-c2ccco2)n1 | i | 32 | i | i | i | i
O=C(CSc1nnc(-c2ccncc2)n1Cc1ccco1)c1ccc(Cl)cc1 | i | i | i | i | i | nt
COC(=O)c1cccc(CC2(C)C(=O)Nc3cc(-c4ccccc4Cl)ccc32)c1 (stereo not given) | i | i | i | i | nt | nt
O=C(CSc1ccc(-c2ccco2)nn1)N1CCCC1 | i | i | i | i | i | nt
C/C=C\C=C/C(=O)Nc1cccc(C2=NOC3(C2)C[C@@H](C(N)=O)N(C(=O)/C=C/C=C\C)C3)c1 (stereo not given in full) | nt | nt | nt | nt | i | nt
Cc1ccc(N(C)C)cc1 | i | i | i | i | nt | nt
CC1CN(c2ccnc3cc(Cl)ccc23)CCN1C(=O)c1ccc(Cl)cc1 (stereo not given) | i | i | nt | i | nt | nt
Cc1ccc(NC(=O)Cn2c(=O)cnc3ccccc32)cc1S(=O)(=O)N1CCOCC1 | i | i | i | i | i | nt
CCOc1ccccc1NC(=O)/C=C/C(N)=O | i | 61 | i | i | i | 47
O=C(Nc1nc(=O)c2ccccc2s1)c1ccc(Cl)cc1 | i | 32 | i | i | i | i
O=C(O)CC(CC(=O)NCC(O)c1ccccc1)c1ccccc1 (stereo not given) | i | i | i | i | i | nt
CC(=O)Nc1ccc(CN2C(=O)C(CCc3ccccc3)ON=C2c2cnccn2)cc1 (stereo not given) | i | i | i | i | nt | nt
SMILES | ABHD4 inh | PRMT1 FP inh | TCR CD3 inh | SIAE inh | HTRA1 inh | PRMT1 confirm
COc1ccc(N/C(=C\C(=O)c2ccccc2)c2ccccc2)cc1OC | i | i | i | i | nt | nt
Cn1cc(Br)c(NC(=O)/C=C/C(=O)O)n1 | i | 36 | i | i | i | i
Cc1ccc(NC(=O)CSc2ncc3ccccn23)cc1C | i | 28 | i | i | i | i
COc1cccc(-c2cnc(C(O)c3ccc(OC)c(F)c3)[nH]2)c1 (stereo not given) | i | i | i | i | nt | nt
O=C1CC(N2CCC(c3nc4ccccc4[nH]3)CC2)C(=O)N1c1cccc(F)c1 (stereo not given) | i | 43 | i | i | i | i
O=C1NCCN1c1ncc([N+](=O)[O-])s1 | i | i | i | i | i | nt
CC(=O)Oc1ccc2oc(/C=C/N(C)C)c([N+](=O)[O-])c2c1 | i | i | i | i | i | nt
